Results collected from several papers.
Compare with care: the assays were run in different laboratories.
Target: Serine/threonine-protein kinase 25 (STK25, Homo sapiens, UniProt O00506)

`CC(C)(C)c1nc2c(s1)c1nc(N)ncc1c1ccc(NS(=O)(=O)c3c(F)cccc3F)c(F)c12` gave a remaining activity of 57% (enzyme activity, inhibitor, radiometric; 1 µM).
`COc1ccc2c(O[C@@H]3C[C@H]4C(=O)N[C@]5(C(=O)O)CC5/C=C\CCCCC[C@H](NC(=O)OC5CCCC5)C(=O)N4C3)cc(-c3csc(NC(=O)C(C)C)n3)nc2c1C` (some centres unmarked) has a remaining binding of 100% (cell-free assay, competition with immobilised ligand; 1 µM).
For `Cc1cc(NC(=O)c2cccc3cc(-c4cccc5[nH]nc(N)c45)ccc23)ccc1F`, the activity vs control was 92% (enzyme activity, inhibitor; 0.1 µM).
With `CC(=O)c1c(NS(C)(=O)=O)c2cc(-c3ccc(Cl)cc3)c(-c3ccc(Cl)cc3Cl)nc2n(C)c1=O` the remaining binding was 100% (cell-free assay, competition with immobilised ligand; 1 µM).
`N#CCCc1ccc2c(c1)-c1[nH]c3ccc([N+](=O)[O-])cc3c1CC(=O)N2` has a remaining signal of 91.1% (cell-free assay; 0.5 µM).
For `COc1cccc2c(NCc3ccccc3)nc(-n3c(N)nc4ccccc43)nc12`, the inhibition was 3.5% (target engagement in cells, inhibitor, chemoproteomics; 20 mM).
For `CN(C)c1ncc(F)c(-c2cnn3ncccc23)n1`, the remaining binding was 100% (binding; 1 µM).
`Cn1c2c(Cl)c(Cl)ccc2c2cc[nH]c(=O)c21` gave a ΔTm of 0.5 °C (thermal stability, DSF; 10 µM).
For `O=C(Nc1ccc(Oc2ccc(F)cc2)cc1)N1CCc2ncccc2[C@H]1c1ccc(F)cc1`, the remaining binding was 100% (cell-free assay, competition with immobilised ligand; 1 µM).
`COc1cc(-c2cc(-c3ccc(N4CCNCC4)cc3)cnc2C)cc(OC)c1OC` has an inhibition of 1% (enzyme activity, inhibitor; 0.1 µM).
For `COc1cc2ncnc(Nc3ccc(Oc4ccccc4)cc3C)c2cc1OC`, the inhibition was -2% (enzyme activity, inhibitor; 1 µM).
The remaining signal of `O=C1NC(=O)c2cc(Nc3ccc(F)cc3)c(Nc3ccc(F)cc3)cc21` is reported as 101% (cell-free assay; 0.5 µM).
The remaining activity of `O=C(Nc1cnn(-c2csc(C(=O)NC3COC3)c2)c1)Nc1c(F)cccc1Cl` is reported as 96.1% (enzyme activity, inhibitor; 5 µM).
With `CN1CCC2(CC1)NC(=O)c1c(c3ccc(Cl)c(Cl)c3n1C)C2C#N` (racemic) the ΔTm was 0.3 °C (thermal stability, DSF; 10 µM).
With `Cc1ccc(NC(=O)c2ccc(C)c(C(F)(F)F)c2)cc1C#Cc1nn(C2CCC(O)CC2)c2ncnc(N)c12` (centres unmarked) the remaining signal was 66% (cell-free assay; 10 µM).
`CC1=C(C#N)C(c2ccc3c(c2)c(NC(=O)c2ccccc2C)nn3C)C(C#N)=C(C)N1` gave a remaining binding of 100% (cell-free assay, competition with immobilised ligand; 1 µM).
The ΔTm of `Cn1c2c(c3ccc(Cl)c(Cl)c31)C(C#N)C(C)(C)NC2=O` (centres unmarked) is reported as 1.2 °C (thermal stability, DSF; 10 µM).
For `COc1cc(Cl)c(C(=O)N[C@@H](CN[C@H]2CC[C@@H](N)CC2)Cc2ccc(C#N)cc2)cc1-c1ccc(CN[C@H](C)c2ccc(C)cc2)o1`, the remaining activity was 104% (enzyme activity, inhibitor; 1 µM).
`Cc1ccc(C(=O)Nc2ccc(CN3CCN(C)CC3)c(C(F)(F)F)c2)cc1C#Cc1cnc2cccnn12` gave a remaining activity of 98% (enzyme activity, inhibitor; 23.5 nM).
The inhibition of `CCCS(=O)(=O)Nc1ccc(F)c(C(=O)c2c[nH]c3ncc(-c4ccc(Cl)cc4)cc23)c1F` is reported as < 10% (enzyme activity, inhibitor; 1 µM).
`COc1cc(-c2cn(C3CCc4ccccc4N(CC(F)(F)F)C3=O)nn2)ccc1-n1ccc(C)n1` (centres unmarked) has a remaining binding of 100% (cell-free assay, competition with immobilised ligand; 1 µM).
`c1ccc(CNc2nc(N3CCOc4ccccc43)nc3c2CCCC3)cc1` gave an inhibition of 34.6% (target engagement in cells, inhibitor, chemoproteomics; 20 mM).
`Cc1ccc(Nc2nccc(N(C)c3ccc4c(C)n(C)nc4c3)n2)cc1S(N)(=O)=O` gave a remaining activity of 97.3% (enzyme activity, inhibitor; 0.5 µM).
The remaining binding of `CNC(=O)c1ccc(Nc2ncc(C(F)(F)F)c(NCc3nccnc3N(C)S(C)(=O)=O)n2)cc1` is reported as 85% (cell-free assay, competition with immobilised ligand; 0.1 µM).
`O=C1Nc2ccc(Cl)cc2C1=Cc1cc(Cl)c(O)c(Cl)c1` gave a remaining signal of 94% (cell-free assay; 0.5 µM).
With `C[C@@H]1CN(c2cc(-c3nn(C)c4ccc(OC5(C)CC5)cc34)ncn2)C[C@H](C)O1` the remaining binding was 100% (cell-free assay, competition with immobilised ligand; 1 µM).
